The values below come from the EternaBench riboswitch data.

For orientation: apparent Kd means a dissociation constant that holds for the conditions of the assay.

The series has as its system MS2 coat protein. Nature of the series: apparent Kd, MS2 coat protein; higher = weaker binding; RNA-MaP array; FMN 200 µM where present. The method in brief: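 Designs on Illumina sequencing-chip clusters, transcribed by stalled E. coli RNA polymerase, were exposed to SNAP-549-labelled MS2 coat protein in doubling steps from 0.7 or 1.5 nM up to 3 µM, without and then with constant ligand. The buffer held 100 mM Tris-HCl pH 7.5, 80 mM KCl, 4 mM MgCl2, BSA, DTT, yeast tRNA and Tween-20. Apparent Kd values are medians of filtered per-cluster binding-curve fits to green signal normalised to red-channel RNA signal and control-cluster median Fmax.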

Where [1] appears, read: designed as: OFF switch for flavin mononucleotide, no ligand.
[2] abbreviates: ligand present: flavin mononucleotide, designed as: OFF switch for flavin mononucleotide.
Where [3] appears, read: designed as: ON switch for flavin mononucleotide, no ligand.
Setting [4] is: ligand present: flavin mononucleotide, designed as: ON switch for flavin mononucleotide.

As for “UUUAAGCGAGGAUAUACAUGAGGAUCACCCAUGUCAAGUAUUCUUGACGCCGUGCUCUGUAGAAGGCGCAAUUA”, the “apparent Kd” value stood at 65.2 nM under setting [1] and 522 nM under setting [2].
For “AAAUGCGUAAAGGACACAUGAGGAUCACCCAUGUUUCUGUCCAAGGAUAUGAGGUGAAUGAUCCGUCAGAAGGUGGACUUGCUU”, the “apparent Kd” value is, setting by setting: under setting [3], 114 nM; under setting [4], 220 nM.
Taken in the same sequence, the figures for “AAUUAAUUAAUACAUGAGGAUCACCCAUGUAAUUAUUAGAUCUAGGAUAUCAGCUCGUUUAGAGCUGAGAAGGAGAUCACAUGU” were 19.2 nM and 14.6 nM.
In the case of “UCCUCUUUGAAGAAGGCGUGGUUAUGCAAGCCGCGAGGAUAUUCACAUGAGGAUCACCCAUGUGGAUUUCAGUCCGCUCAAAAC”, the “apparent Kd” value came to 11.9 nM under setting [1] and 61.8 nM under setting [2].
Consider “GCAGCACAGAUUUACAUGAGGAUCACCCAUGUCUAUUAAGAUGAGGAUAUGCAUCGAAUGAAGUUGCAGAAGGCAUUGUGCUGC”, for which the “apparent Kd” value by setting is: under setting [3], 6.77 nM; under setting [4], 5.78 nM.
With “CCUGGCUUAGGAUAUACAGGAACCGAGAACCCGGAAGUGAAACAUGAGGAUCACCCAUGUAGAAGGAAGAAAGC”, the “apparent Kd” value is, setting by setting: under setting [1], 26.8 nM; under setting [2], 23.1 nM.
As for “CGAUAUUAUAGAGGAUAUGUUUAACAUGAGGAUCACCCAUGUGAGGUGGAAUUAAUGUAUUACUUACAGAAGGCUAUACAAUCG”, the “apparent Kd” value was 316 nM under setting [1] and 432 nM under setting [2].
Regarding “GUCAGCUCGUGAGGAUAUACAACACUGCUUCGGCAGUGUAUUAAGAUCACAUGAGGAUCACCCAUGUAGAAGGCACGACCUGAU”, the “apparent Kd” value under setting [1] was found to be 14.1 nM and the “apparent Kd” value under setting [2] came out at 257 nM.
On to “GUACUACAUGAGGAUCACCCAUGUCAGGAUAUGUGAAUUUCAUCAAAAGAUGAAAUUUGCAGAAGGGACAGUAC”, for which the “apparent Kd” value turned out to be 25.3 nM under setting [1] and 33.9 nM under setting [2].
Take “UUGGACGUCGUAGGAUAUGUAGGAUAUUCCUACAUGAGGAUCACCCAUGUUGACAUGGAAGAAGGACAGAAGGAAGAUGUCCAU”: the “apparent Kd” value by setting is: under setting [3], 776 nM; under setting [4], 13.9 nM.
For “AGCUGUGGCAGAGGAUAUACUUCAAUAAUCCAUUGCAAAUAGCGAUGGACAUGAGGAUCACCCAUGUAGAAGGCUGUCUCAGCA”, the “apparent Kd” value by setting is: under setting [1], 19.9 nM; under setting [2], 46.2 nM.
Turning to “GGAAAUCAUGUAGGAUAUGCAUGGCGAAGCUACGCAGAAGGACAUGAGGAUCACCCAUGUUCUGGCUACCGAGUUCGGUGGCAA”, the “apparent Kd” value is, setting by setting: under setting [1], 22.5 nM; under setting [2], 104 nM.
Take “UCGAUAAGGAGAGGAUAUGGACAUGAGGAUCACCCAUGUACAUGGGAAUAUAUACUGAAUUUUUACUAGAAGGCUUACAUAUUU”: the “apparent Kd” value runs as follows: under setting [1], 16.7 nM; under setting [2], 13.6 nM.
As for “UAGAAGUCAGGAUAUCCUGCUCGUCACUUGCGUGAUGAGUAGGAGAAGGGACAUGAGGAUCACCCAUGUAAAGC”, the “apparent Kd” value was 61.1 nM under setting [1] and 49.5 nM under setting [2].
“UAAGAUUAUUGAGGAUAUGGUAAUUUUUAUUAACCAGAAGGCAAACUCAACAUGAGGAUCACCCAUGUAUAAAGGGUAUUAGUU”: the “apparent Kd” value came out at 68 nM under setting [1] and 63.4 nM under setting [2].
As for “AAAUACGUAAAGGACACAUGAGGAUCACCCAUGUUUCUGUUCAAGGAUAUGAGGUGAAUGAUCCGUCAGAAGGUGAACUUGCUU”, the “apparent Kd” value turned out to be 117 nM under setting [3] and 624 nM under setting [4].
As to “AGAAAACAUGAGGAUCACCCAUGUGAGGAUAUCGAUGUCCAGGGCCUGGUGCGGGACUCGAGAAGGCACUGGGA”, the “apparent Kd” value by setting is: under setting [1], 59.9 nM; under setting [2], 86.9 nM.
In the case of “GACUGAUUACAGAAGGUGUAAGACAUGAGGAUCACCCAUGUGAUAUAGGGUAUAUUUGAAUAUAACAAGGAUAUGUAUAAAUCA”, the “apparent Kd” value under setting [3] was 102 nM and the “apparent Kd” value under setting [4] was determined as 60.4 nM.
Consider “ACAUGUACAGGAUAUACAUGGAUGAUACACGUAUUUCCACUACAUGAGGAUCACCCAUGUAGAAGGGUACAUGA”, for which the “apparent Kd” value was found to be 39.7 nM under setting [1] and 18.4 nM under setting [2].
Consider “UGUAGUUCAGGAUAUGAUGUUUAAAACAUGAGGAUCACCCAUGUAGAUCCUGAAUUAACAUCAGAAGGGAAUAUUU”, for which the “apparent Kd” value is 17.9 nM under setting [1] and 46.2 nM under setting [2].
Turning to “GGGUACAUCGGAGGAUAUCUUGUAAAUACAUGAGGAUCACCCAUGUCGAUGGAGACAUCGGAGAUUGAGAAGGCCGAUGUACCG”, the “apparent Kd” value runs as follows: under setting [3], 8.03 nM; under setting [4], 5.36 nM.
Take “AAUUAUUAUUGAGGAUAUGGUAGUGAAACACUACCAGAAGGCGGUAUAAACAUGAGGAUCACCCAUGUGAGCCUGAUGCUUAUG”: the “apparent Kd” value reads like this: under setting [1], 24.2 nM; under setting [2], 44.2 nM.
Turning to “UCAUUUAUCACAGGAUAUAUUAGUAUACAGUUGUUUGGCUCUUACAUAUUAAUAGAAGGGUGAAACAUGAGGAUCACCCAUGUA”, the “apparent Kd” value was determined as 621 nM under setting [3] and 224 nM under setting [4].
In the case of “CCAUGACAAAGUCAUGGAUAACGAACAUGAGGAUCACCCAUGUAGGAUAUGCUACUCAAAGAGUAGCAGAAGGACAUGUGUCUU”, the “apparent Kd” value under setting [1] came to 32.7 nM and the “apparent Kd” value under setting [2] turned out to be 165 nM.
Taken in the same sequence, the figures for “UUUGUCUGUGUGAGGAUAUACUUGUUUGGGUUUUUGUAGAAGGCACAUGAGGAUCACCCAUGUAUUUUGUUGUG” were 58.3 nM and 75.5 nM.
With “CUGCUGGAGCUUUGCUUUAGUCGUACAUGAGGAUCACCCAUGUAGGAUAUGGUAGGCUUUGCUUACCAGAAGGAUAGAGUGGUC”, the “apparent Kd” value under setting [1] came out at 93.5 nM and the “apparent Kd” value under setting [2] came to 40.6 nM.
Consider “AGCUGUGGCCGAGGAUAUCUAAAACCUCAAAACGAAAUAUAAUCGAACAUGAGGAUCACCCAUGUAGAGAAGGCGGUCUCAGCA”, for which the “apparent Kd” value is, setting by setting: under setting [1], 270 nM; under setting [2], 514 nM.
“GACGGAUGUAUAGGAUAUGCUGAGGAUAACUCAGCAGAAGGAUACAUGAGGAUCACCCAUGUAAUAAUAAUAAUAAUAACCGUC”: the “apparent Kd” value runs as follows: under setting [1], 13.3 nM; under setting [2], 24.1 nM.
On to “UACUUGUCAGGAUAUCUUACAUUAACAUCGUAGUUACAAUUGGAGAAGGGACAUGAGGAUCACCCAUGUUUGGC”, for which the “apparent Kd” value was determined as 25.8 nM under setting [1] and 34.5 nM under setting [2].
In the case of “GGAUGACAAAGUCAUCCUAAACGAACAUGAGGAUCACCCAUGUAGGAUAUGCUUCUCAAAGAGAAGCAGAAGGACAUGUGCCUU”, the “apparent Kd” value by setting is: under setting [1], 35.1 nM; under setting [2], 276 nM.
Taken in the same sequence, the figures for “UGUCGGAGCAGAGGAUAUUACAUGAGGAUCACCCAUGUAUGAACCAAUCGCUGGAAACAGCAAUGUAAGAAGGCUGCUCCGACA” were 10.3 nM and 73.7 nM.
In the case of “UAUAUGUCAGGAUAUUAGUAGUGGACGAAUAAGACUACUGCUGAGAAGGGACAUGAGGAUCACCCAUGUUCCUC”, the “apparent Kd” value runs as follows: under setting [1], 20.2 nM; under setting [2], 172 nM.
Taken in the same sequence, the figures for “AGACUGCGUAGAAUUAGCAGCUGACAGGAUAUGACAUGAGGAUCACCCAUGUGAAAUAAGAAGGGUCAGAAGGGUCACGACACA” were 11.7 nM and 9.98 nM.
Take “GAUCGAGAACUCACGGCGUUGCACAUGAGGAUCACCCAUGUGCAGGAUAUGGCCGCCGUCGGAGGCCAGAAGGGCACAGUAGGU”: the “apparent Kd” value runs as follows: under setting [1], 10.2 nM; under setting [2], 20 nM.
Consider “GCAACGCCUGACAUGAGGAUCACCCAUGUUAGAUUGUUAUGUCAGGAUAUAGUCUAGAAACUAGACUAGAAGGGAUGUGUUGCU”, for which the “apparent Kd” value under setting [3] worked out at 703 nM and the “apparent Kd” value under setting [4] was 131 nM.
In the case of “GCUGGGUCAGGAUAUACAAGAUCGAAAGAUCUGUGAAACGAACAUGAGGAUCACCCAUGUAGAAGGGACUGGGC”, the “apparent Kd” value under setting [1] amounted to 20.5 nM and the “apparent Kd” value under setting [2] was determined as 33.2 nM.
On to “GCCAUCGCAUGAGGAUAUGCUCCGGUUUCCGGAGCAGAAGGCGUGUCAUAAGACAUGAGGAUCACCCAUGUAGCUAAGAUGGCA”, for which the “apparent Kd” value amounted to 249 nM under setting [3] and 10.8 nM under setting [4].
“AUCAGCACGUGAGGAUAUGCGUCACUGCGAAAGCAGUGCGGUAAGAUCACAUGAGGAUCACCCAUGUAGAAGGCACGAGCUGAU”: the “apparent Kd” value runs as follows: under setting [1], 20.8 nM; under setting [2], 54 nM.
As for “AAAUAGCGAGGAUAUACAUGAGGAUCACCCAUGUGGACUGAUGUCGCGUGAUUCAGUGGUAGAAGGUGCUCAAA”, the “apparent Kd” value runs as follows: under setting [1], 45.4 nM; under setting [2], 76.3 nM.
With “GAUCCACAUGAGGAUCACCCAUGUGAGGAUAUGAUACUAUGUACUUCGGUACAUAGUAUCAGAAGGCAUAUUGA”, the “apparent Kd” value under setting [1] came out at 44 nM and the “apparent Kd” value under setting [2] turned out to be 75.7 nM.
For the sequence “CUCUUGUCAGGAUAUUAUGGACGAAGGCAGGGCCGCGUCAGUGAGAAGGGACAUGAGGAUCACCCAUGUAAAAU”, the “apparent Kd” value under setting [1] came to 97.8 nM and the “apparent Kd” value under setting [2] turned out to be 74.6 nM.
Consider “AGUGAAUGUACAGGAUAUGCUGGACUUUGUCCAGCAGAAGGGUAUUAACAUGAGGAUCACCCAUGUUCAUUCACCAAAUUUAAU”, for which the “apparent Kd” value under setting [3] is 38.8 nM and the “apparent Kd” value under setting [4] turned out to be 8.3 nM.
“ACGUUAAUUCGAGGAUAUCGGUGAUUUAUAUUACGAGAAGGCGAUAAUUGUGAUAAACUUAUAGACAUGAGGAUCACCCAUGUA”: the “apparent Kd” value is, setting by setting: under setting [3], 42.7 nM; under setting [4], 38.8 nM.
In the case of “ACCUAGUCAGGAUAUGUACGGACCGGAAGCGGAUCGGAGGAGCAGAAGGGACAUGAGGAUCACCCAUGUUUGUU”, the “apparent Kd” value by setting is: under setting [1], 25.3 nM; under setting [2], 28 nM.
Consider “UUGAGGUAGGAGAAGGACAGAGGCGGAAACACAAACAUGAGGAUCACCCAUGUAGGAUAUCCUAACUAACGAGGAUACCUCAAG”, for which the “apparent Kd” value under setting [1] amounted to 6.49 nM and the “apparent Kd” value under setting [2] turned out to be 7.53 nM.
With “GAGGACUGAAUAAAUAACUCAAAUACAUGAGGAUCACCCAUGUAGGAUAUCGUCAGGAAUACUGACGAGAAGGACAUACAGUCC”, the “apparent Kd” value is, setting by setting: under setting [1], 13.4 nM; under setting [2], 19.2 nM.
Turning to “GCGCCAUCGUGAGAUGGCGUAUAUACAUGAGGAUCACCCAUGUAGGAUAUCGAUUGCUUUGCAGUCGAGAAGGGCAUGUAAUUU”, the “apparent Kd” value by setting is: under setting [1], 33.5 nM; under setting [2], 43.9 nM.
As to “AAGAGCGAUUCUCCCUUCCUACAUGAGGAUCACCCAUGUACGAGAAGGCGCCGUGUAUACAACGGUGAGGAUAUCGUACGUUAC”, the “apparent Kd” value under setting [1] was 5.46 nM and the “apparent Kd” value under setting [2] worked out at 10.7 nM.
